Results from ChEMBL document CHEMBL4308915, “Synthesis of novel pyrazoline derivatives and the evaluation of death mechanisms involved in their antileukemic activity” (Bioorg Med Chem, 2019).
pIC50: −log10 of the molar value. Activity calls are given as the source filed them. The rule behind the calls is not given here.

Tests used:
B16-F10 = test: Cytotoxicity against mouse B16F10 cells assessed as reduction in cell viability after 48 hrs by MTT assay; format: functional, cell-based; conditions: B16-F10, 48 h
Jurkat [1] = test: Cytotoxicity against human Jurkat cells assessed as reduction in cell viability after 72 hrs by MTT assay; format: functional, cell-based
PBMC [2] = test: Cytotoxicity against human PBMC assessed as reduction in cell viability after 48 hrs by MTT assay; format: cell-based
K562 [3] = test: Induction of apoptosis in human K562 cells assessed as increase in loss of membrane integrity at 32 uM by acridine orange/ethidium bromide staining-based fluorescence microscopic analysis; format: functional, cell-based
Jurkat [4] = test: Induction of apoptosis in human Jurkat cells assessed as decrease in survivin level at 30.08 uM after 12 hrs by flow cytometric analysis relative to control; format: functional
[5] = Hemolytic activity in human RBC at 12 times IC50 relative to control; format: ADME, cell-based, Erythrocyte; conditions: red blood cells (erythrocytes), read-out: Activity
How it was run: (§1)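 RBC from healthy non-smoking volunteers incubated with increasing concentrations of the selected pyrazolines. Saline served as the 0% lysis control and distilled water as the 100% lysis control. Percent hemolysis calculated relative to these controls.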

K562 [6] = test: Induction of apoptosis in human K562 cells assessed as increase in FasR expression at 32 uM after 12 hrs by flow cytometric analysis relative to control; format: functional
K562 [7] = test: Cell cycle arrest in human K562 cells assessed as increase in accumulation at G0/G1 phase at 32 uM after 12 hrs by propidium iodide/RNAse staining based flow cytometric analysis relative to control; format: functional
K562 [8] = test: Induction of apoptosis in human K562 cells assessed as decrease in Bcl2 expression at 32 uM after 12 hrs by flow cytometric analysis relative to control; format: functional; parameters: scale not given: the % may be the effect or the level left
Jurkat [9] = test: Induction of apoptosis in human Jurkat cells assessed as increase in Bax expression at 30.08 uM after 12 hrs by flow cytometric analysis relative to control; format: functional
Jurkat [10] = test: Induction of apoptosis in human Jurkat cells assessed as increase in membrane blebbing at 30.08 uM by acridine orange/ethidium bromide staining-based fluorescence microscopic analysis; format: functional, cell-based
K562 [11] = test: Cytotoxicity against human K562 cells assessed as reduction in cell viability after 72 hrs by MTT assay; format: functional, cell-based; conditions: K562, 72 h
Jurkat [12] = test: Cytotoxicity against human Jurkat cells assessed as reduction in cell viability after 24 hrs by MTT assay; format: functional, cell-based
How it was run: (§2)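 MTT viability after 24 h exposure. Cells seeded at 5x10^4 per well and tested at 1-100 µM. Optical density of untreated cells set as 100% viable. IC50 derived by curve fitting. PBMC from healthy non-smoking volunteers, isolated by Ficoll-Hypaque.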

Jurkat [13] = test: Induction of apoptosis in human Jurkat cells assessed as increase in AIF release at 30.08 uM after 12 hrs by flow cytometric analysis relative to control; format: functional
K562 [14] = test: Induction of apoptosis in human K562 cells assessed as reduction in cells with intact mitochondrial membrane potential at 32 uM after 12 hrs by flow cytometric analysis relative to control; format: functional; parameters: scale not given: the % may be the effect or the level left
[15] = Selectivity index, ratio of IC50 for human PBMC to IC50 for mouse B16F10 cells after 24 hrs; format: toxicity; conditions: PBMC versus B16F10 cells, read-out: Ratio IC50
How it was run: (§3)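 MTT viability after 24 h exposure to 1-100µM; untreated control OD taken as 100%. IC50 by curve fitting in each line and in PBMC from six healthy donors (Ficoll-Hypaque). SI = IC50 PBMC / IC50 tumor line; SI ≥5 high, 2–5 moderate, <2 low.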

[16] = Selectivity index, ratio of IC50 for human PBMC to IC50 for human Jurkat cells after 24 hrs; format: toxicity; conditions: PBMC versus Jurkat cells, read-out: Ratio IC50; how it was run: as §3
K562 [17] = test: Induction of apoptosis in human K562 cells assessed as decrease in survivin level at 32 uM after 12 hrs by flow cytometric analysis relative to control; format: functional
Jurkat [18] = test: Cytotoxicity against human Jurkat cells assessed as reduction in cell viability after 48 hrs by MTT assay; format: functional, cell-based
Jurkat [19] = test: Antiproliferative activity against human Jurkat cells assessed as reduction in KI-67 expression at 30.08 uM after 12 hrs by flow cytometric analysis; format: functional, cell-based
K562 [20] = test: Induction of apoptosis in human K562 cells assessed as increase in caspase-3 expression at 32 uM after 12 hrs by flow cytometric analysis relative to control; format: functional
[21] = Hemolytic activity in human RBC at 2 times IC50 relative to control; format: ADME, cell-based, Erythrocyte; conditions: red blood cells (erythrocytes), read-out: Activity; how it was run: as §1
Jurkat [22] = test: Induction of apoptosis in human Jurkat cells assessed as increase in loss of membrane integrity at 30.08 uM by acridine orange/ethidium bromide staining-based fluorescence microscopic analysis; format: functional, cell-based
K562 [23] = test: Induction of apoptosis in human K562 cells assessed as increase in Bax expression at 32 uM after 12 hrs by flow cytometric analysis relative to control; format: functional
Homo sapiens = organism: Homo sapiens; test: (§4) Cytotoxicity against acute leukemia patient-derived bone marrow cells assessed as reduction in cell viability after 24 hrs; format: functional, cell-based
How it was run: (§5)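 Mononuclear cells from acute leukemia patient samples (peripheral blood or bone marrow, taken before first treatment at diagnosis or relapse) isolated by Ficoll-Hypaque.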

[24] = as §4; format: functional, cell-based; conditions: Homo sapiens; how it was run: as §5
[25] = Hemolytic activity in human RBC at 1 time IC50 relative to control; format: ADME, cell-based, Erythrocyte; conditions: red blood cells (erythrocytes), read-out: Activity; how it was run: as §1
[26] = Hemolytic activity in human RBC at 9 times IC50 relative to control; format: ADME, cell-based, Erythrocyte; conditions: red blood cells (erythrocytes), read-out: Activity; how it was run: as §1
Jurkat [27] = test: Induction of apoptosis in human Jurkat cells assessed reduction in cells with intact mitochondrial membrane potential at 30.08 uM after 12 hrs by flow cytometric analysis relative to control; format: functional; parameters: scale not given: the % may be the effect or the level left
K562 [28] = test: Induction of apoptosis in human K562 cells at 32 uM after 12 hrs by Annexin-V FITC staining-based flow cytometry relative to control; format: functional
Jurkat [29] = test: Induction of apoptosis in human Jurkat cells assessed as decrease in Bcl2 expression at 30.08 uM after 12 hrs by flow cytometric analysis relative to control; parameters: scale not given: the % may be the effect or the level left
K562 [30] = test: Antiproliferative activity against human K562 cells assessed as reduction in KI-67 expression at 32 uM after 12 hrs by flow cytometric analysis; format: functional, cell-based
K562 [31] = test: Induction of apoptosis in human K562 cells assessed as increase in membrane blebbing at 32 uM by acridine orange/ethidium bromide staining-based fluorescence microscopic analysis; format: functional, cell-based
Daudi [32] = test: Cytotoxicity against human Daudi cells assessed as reduction in cell viability after 24 hrs by MTT assay; format: functional, cell-based; how it was run: as §2
PBMC [33] = test: Cytotoxicity against human PBMC assessed as reduction in cell viability after 24 hrs by MTT assay; format: cell-based
K562 [34] = test: Cytotoxicity against human K562 cells assessed as reduction in cell viability after 24 hrs by MTT assay; format: functional, cell-based; conditions: K562, 24 h; how it was run: as §2
Jurkat [35] = test: Induction of DNA fragmentation in human Jurkat cells assessed as increase in ladder formation at 30.08 uM after 12 hrs by ethidium bromide staining based agarose gel electrophoresis method; format: functional, cell-based
Daudi [36] = test: Cytotoxicity against human Daudi cells assessed as reduction in cell viability after 48 hrs by MTT assay; format: functional, cell-based
[37] = Hemolytic activity in human RBC at 15 times IC50 relative to control; format: ADME, cell-based, Erythrocyte; conditions: red blood cells (erythrocytes), read-out: Activity; how it was run: as §1
PBL = test: Cytotoxicity against acute leukemia patient-derived PBL cells assessed as reduction in cell viability after 24 hrs; format: functional, cell-based; conditions: Homo sapiens; how it was run: as §5

COc1cc(C2=NN(C(C)=O)C(c3ccc(Br)cc3)C2)cc(OC)c1OC (stereo unspecified)
pIC50 (B16-F10): 4.14 | pIC50 (Jurkat [1]): 4.81 | pIC50 (PBMC [2]): 3.54 | Activity (K562 [3]): Active | Activity (Jurkat [4]): 10.7% | hemolysis at 12 times IC50 [5]: 12.9% | Activity (K562 [6]): 21.3% | Activity (K562 [7]): 8% | Activity (K562 [8]): 13.4% | Activity (Jurkat [9]): 101.4% | Activity (Jurkat [10]): Active | pIC50 (K562 [11]): 4.82 | pIC50 (Jurkat [12]): 4.51 | Activity (Jurkat [13]): 33.2% | Activity (K562 [14]): 25.3% | selectivity ratio at 24 h [15]: 3.4 | selectivity ratio at 24 h [16]: 10.6 | Activity (K562 [17]): 21.2% | pIC50 (Jurkat [18]): 4.76 | Activity (Jurkat [19]): Active | Activity (K562 [20]): 20% | hemolysis at 2 times IC50 [21]: 1.3% | Activity (Jurkat [22]): Active | Activity (K562 [23]): 15.8% | Activity (Homo sapiens): Dose-dependent effect | pIC50 [24]: 4.01 to 4.51 | hemolysis at 1 times IC50 [25]: 0.9% | hemolysis at 9 times IC50 [26]: 6% | Activity (Jurkat [27]): 32.9% | Activity (K562 [28]): 25% | Activity (Jurkat [29]): 12.9% | Activity (K562 [30]): Active | Activity (K562 [31]): Active | pIC50 (Daudi [32]): 4.30 | pIC50 (PBMC [33]): 3.47 | pIC50 (K562 [34]): 4.49 | Activity (Jurkat [35]): Active | pIC50 (Daudi [36]): 4.46 | hemolysis at 15 times IC50 [37]: 15.8% | Activity (PBL): Dose-dependent effect | pIC50 (PBL): 3.85 to 4.93
